Our source for the selectivity ratio and Activity values is ChEMBL document CHEMBL4373711, “Development of 3,5-Dinitrophenyl-Containing 1,2,4-Triazoles and Their Trifluoromethyl Analogues as Highly Efficient Antitubercular Agents Inhibiting Decaprenylphosphoryl-β-d-ribofuranose 2'-Oxidase” (J Med Chem, 2019).

Data set [1] can be described thus: Selectivity index, ratio of IC50 for human HepG2 cells to MIC>99 for antimycobacterial activity against Mycobacterium tuberculosis H37Rv CNCTC My 331/88 after 21 days. It is filed as toxicity. The settings on record: read-out: Selectivity Index. The procedure, abridged: (§1)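 SI from HepG2 IC50 and M. tuberculosis MIC. HepG2 cells: DMEM + 10% FBS + 1 mM pyruvate, 10,000/well, 48 h treatment, 0.1% DMSO and 10% SDS controls, MTS absorbance at 490 nm.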

Data set [2] in a line: Selectivity index, ratio of IC50 for human HepG2 cells to MIC>99 for antimycobacterial activity against Mycobacterium avium CNCTC My 330/88 after 14 days. The settings on record: read-out: Selectivity Index. It is filed as toxicity.
Data set [3] is described as follows: Selectivity index, ratio of IC50 for human HepG2 cells to MIC>99 for antimycobacterial activity against Mycobacterium avium CNCTC My 330/88 after 21 days. It is filed as toxicity. The settings on record: read-out: Selectivity Index.
The nature of data set [4]: Selectivity index, ratio of IC50 for human HepG2 cells to MIC>99 for antimycobacterial activity against Mycobacterium kansasii CNCTC My 235/80 after 14 days. To be noted: read-out: Selectivity Index. It is filed as toxicity.
Data set [5] is described as follows: Selectivity index, ratio of IC50 for human HepG2 cells to MIC>99 for antimycobacterial activity against Mycobacterium kansasii CNCTC My 235/80 after 21 days. It is filed as toxicity. The settings on record: read-out: Selectivity Index.
Data set [6] in a line: Selectivity index, ratio of IC50 for human HepG2 cells to MIC>99 for antimycobacterial activity against Mycobacterium kansasii 6509/96 after 14 days. Format: toxicity. The settings on record: read-out: Selectivity Index.
Data set [7] can be described thus: Selectivity index, ratio of IC50 for human HepG2 cells to MIC>99 for antimycobacterial activity against Mycobacterium kansasii 6509/96 after 21 days. To be noted: read-out: Selectivity Index. Format: toxicity.
Data set [8] can be described thus: Selectivity index, ratio of IC50 for human HepG2 cells to MIC>99 for antimycobacterial activity against XDR Mycobacterium tuberculosis Praha 131 after 14 days. Format: toxicity. The settings on record: read-out: Selectivity Index. In outline:
as §1

Data set [9] in a line: Selectivity index, ratio of IC50 for human HepG2 cells to MIC>99 for antimycobacterial activity against XDR Mycobacterium tuberculosis Praha 131 after 21 days. It is filed as toxicity. The settings on record: read-out: Selectivity Index. The procedure, abridged: as §1
A short description of data set [10]: Selectivity index, ratio of IC50 for human A431 cells to MIC>99 for antimycobacterial activity against Mycobacterium tuberculosis H37Rv CNCTC My 331/88 after 14 days. It is filed as toxicity. The settings on record: read-out: Selectivity Index.
Data set [11] in a line: Selectivity index, ratio of IC50 for human A431 cells to MIC>99 for antimycobacterial activity against Mycobacterium tuberculosis H37Rv CNCTC My 331/88 after 21 days. It is filed as toxicity. To be noted: read-out: Selectivity Index.
Data set [12] is described as follows: Selectivity index, ratio of IC50 for human A431 cells to MIC>99 for antimycobacterial activity against Mycobacterium kansasii CNCTC My 235/80 after 14 days. It is filed as toxicity. To be noted: read-out: Selectivity Index.
Data set [13] in a line: Selectivity index, ratio of IC50 for human A431 cells to MIC>99 for antimycobacterial activity against Mycobacterium kansasii CNCTC My 235/80 after 21 days. It is filed as toxicity. The settings on record: read-out: Selectivity Index.
Data set [14] can be described thus: Selectivity index, ratio of IC50 for human A431 cells to MIC>99 for antimycobacterial activity against Mycobacterium kansasii 6509/96 after 7 days. It is filed as toxicity. The settings on record: read-out: Selectivity Index.
Data set [15] in a line: Selectivity index, ratio of IC50 for human A431 cells to MIC>99 for antimycobacterial activity against Mycobacterium kansasii 6509/96 after 14 days. The settings on record: read-out: Selectivity Index. Format: toxicity.
Data set [16] in a line: Selectivity index, ratio of IC50 for human A431 cells to MIC>99 for antimycobacterial activity against Mycobacterium kansasii 6509/96 after 21 days. To be noted: read-out: Selectivity Index. Format: toxicity.
Data set [17] is described as follows: Selectivity index, ratio of IC50 for human A431 cells to MIC>99 for antimycobacterial activity against XDR Mycobacterium tuberculosis Praha 131 after 14 days. The settings on record: read-out: Selectivity Index. It is filed as toxicity.
The nature of data set [18]: Selectivity index, ratio of IC50 for human A431 cells to MIC>99 for antimycobacterial activity against XDR Mycobacterium tuberculosis Praha 131 after 21 days. To be noted: read-out: Selectivity Index. Format: toxicity.
The nature of data set [19]: Genotoxicity in Salmonella typhimurium TA100 at 30 uM in presence of rat liver S9 fraction by Ames test. The settings on record: salmonella enterica subsp. enterica serovar typhimurium, s9, 30 µM. It is filed as toxicity, subcellular. The procedure, abridged: (§2)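 Microplate fluctuation Ames reverse-mutation test following kit instructions; TA98 detects frameshift and TA100 base-exchange mutations. Compound at 30 µM final with Aroclor-1254-induced rat liver S9 plus cofactors.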

Data set [20] is described as follows: Genotoxicity in Salmonella typhimurium TA98 at 30 uM in presence of rat liver S9 fraction by Ames test. Format: toxicity, subcellular. To be noted: salmonella enterica subsp. enterica serovar typhimurium, s9, 30 µM. The procedure, abridged: as §2
In general terms: The Ames test uses bacterial strains that need an amino acid and regain growth without it when mutated back.

In the case of `O=[N+]([O-])c1cc(-c2nnc(SCc3ccccc3)n2Cc2ccccc2)cc(C(F)(F)F)c1`, the selectivity ratio at 504 h in data set [1], in data set [3], in data set [5], in data set [7], in [9] and in data set [11] was over 100 each time. The selectivity ratio at 504 h in [13], in data set [16] and in [18] was over 100 throughout. For the same molecule, the selectivity ratio at 336 h in data set [2], in [4], in [6], in data set [8], in data set [10] and in data set [12] was over 100 in each case. Also, the selectivity ratio at 336 h in data set [15] and in data set [17] was over 100 in each case. Besides, the selectivity ratio at 168 h in data set [14] was over 100.

Consider `O=[N+]([O-])c1cc(-c2nnc(SCc3ccccc3)n2Cc2ccccc2)cc([N+](=O)[O-])c1`, for which the Activity entry in data set [19] and in data set [20] was “Non-Toxic” in each case.
